Data set [1] in a line: Solubility measurement in distilled water. The class given is physicochemical. The note with it: 37 °C, thermodynamic from solid. The essentials: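 Excess solid test compound in distilled water was shaken 24 h at 37 °C (100 rpm), then centrifuged at 10,000 rpm for 10 min. Supernatant absorbance was read at 217 nm and solubility calculated from a standard curve.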
The test system of the next data set is A549 cells. Kind of data set: Cell proliferation activity assay. The class given is cell-based. The following applies: Homo sapiens, A549, read-out: IC50 on A549 cells. In short, it runs like this:
(§1)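 Cells were kept in DMEM with 10% FBS and 1% penicillin–streptomycin at 37 °C and 5% CO2, and passaged with 0.25% trypsin-EDTA at 80–90% confluency. They were seeded at 5 × 10^3 cells/well, grown 24 h, then given test compound at 5, 10, 20, 40, 60, 80 or 100 μM final, with 1% DMSO as control. Read-out was MTT absorbance at 490 nm, as viability versus control. IC50 was fitted from viability data; 3–5 replicates per sample; mean ± SD of three independent experiments.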

The subject of a further data set is MCF-7 cells. Kind of data set: Cell proliferation activity assay. The class given is cell-based. The note with it: Homo sapiens, MCF7, read-out: IC50 on MCF-7 cells. In short, it runs like this: as §1
The subject of data set [2] is HeLa cells. Kind of data set: Cell proliferation activity assay. The following applies: Homo sapiens, read-out: IC50 on HeLa cells. The class given is cell-based. The essentials: as §1
Data set [3] deals with HeLa cells. Kind of data set: Annexin V/PI apoptosis assay by flow cytometry. The class given is cell-based. The note with it: 20 μM, 24 h, control group 6.2%.

Molecules are shown by their SMILES. Converted amounts (≈) assume the structure as drawn.

Take `CC(C)=CCC[C@](C)(O)[C@H]1CC[C@]2(C)[C@@H]1[C@H](O)C[C@@H]1[C@@]3(C)CC[C@H](O[C@@H]4O[C@H](CO)[C@@H](O)[C@H](O)[C@H]4O)C(C)(C)[C@@H]3CC[C@]12C` [Rh2, Ginsenoside Rh2]: the solubility at 24 h in data set [1] amounted to 0.074 mg/mL (≈ 119 µM). Besides, the values for the IC50 with A549 cells, in the data set with MCF-7 cells and in the data set on HeLa cells [2] were 85.3 µM, 73.6 µM and 68 µM, respectively. For the same compound, the “percentage of early and late apoptosis” value in the data set with HeLa cells [3] stood at 5.3%.

The term solubility denotes the concentration that dissolves in the medium under given conditions. A high value points to a readily soluble substance. By IC50 is commonly meant the concentration that gives 50% inhibition.

The record behind these values is PMC10193561 (ACS Omega, 2023).
